Consider 18 compounds from ChEMBL document CHEMBL1135595, “Design, synthesis and biological evaluation of novel N-alkyl- and N-acyl-(7-substituted-2-phenylimidazo[1,2-a][1,3,5]triazin-4-yl)amines (ITAs) as novel A(1) adenosine receptor antagonists” (J Med Chem, 2002).

Where only a bound is given, the exact number is not on record here.

Usually Ki stands for the equilibrium dissociation constant of an inhibitor or competing ligand from its target. Higher therefore signals lower affinity.

One assay has as its target T1, Adenosine receptor A1 (Bos taurus, UniProt P28190).
T1 sequence (P28190 whole entry): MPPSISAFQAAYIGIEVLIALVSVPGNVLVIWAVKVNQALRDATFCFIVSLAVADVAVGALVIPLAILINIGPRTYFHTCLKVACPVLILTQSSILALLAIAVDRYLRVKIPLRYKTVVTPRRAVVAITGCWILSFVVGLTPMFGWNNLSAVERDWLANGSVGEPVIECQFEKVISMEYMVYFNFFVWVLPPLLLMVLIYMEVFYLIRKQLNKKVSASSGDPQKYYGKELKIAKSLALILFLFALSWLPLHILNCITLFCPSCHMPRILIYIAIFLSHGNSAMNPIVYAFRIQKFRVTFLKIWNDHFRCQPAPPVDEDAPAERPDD
In words: Displacement of [3H]CHA from Adenosine A1 receptor in bovine cortical membranes. It is filed as cell membranes. The procedure, abridged:
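Compounds were dissolved in DMSO (≤2% in assay) and tested at six or more concentrations. n = 4 independent experiments in triplicate. Ki and IC50 ± SEM came from iterative curve fitting. Protein was measured with BSA as standard after NaOH (0.75 N) solubilization.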
(Displacement assays read how much labelled ligand stays bound in the presence of the test substance.)

For assay [1], the target named is Adenosine receptor A2a (Bos taurus). In words: Displacement of [3H]- CGS-21680 from Adenosine A2a receptor in bovine striatal membranes.

Consider `CC(=O)CNc1nc(-c2ccccc2)nc2nc(C(C)C)cn12`, for which the Ki on Adenosine receptor A1 came out at 2.36 µM.

As for `Cc1cn2c(NC34C[C@H]5C[C@@H](C3)C[C@@H](C4)C5)nc(-c3ccccc3)nc2n1`, the Ki was 0.511 µM on Adenosine receptor A1 and over 10 µM in assay [1].

For `CC(=O)CNc1nc(-c2ccccc2)nc2nc(C)cn12`, the inhibition constant Ki is 0.012 µM at Adenosine receptor A1 and over 10 µM in assay [1].

Take `Cc1cn2c(NC(=O)c3ccccc3)nc(-c3ccccc3)nc2n1`: the affinity at Adenosine receptor A1 corresponds to a Ki of 0.0272 µM.

Turning to `CC(=O)Nc1nc(-c2ccccc2)nc2nc(-c3ccccc3)cn12`, the results for the Ki (at Adenosine receptor A1; in assay [1]) were 0.023 µM and 3.2 µM, respectively.

In the case of `CC(=O)CNc1nc(-c2ccccc2)nc2nc(-c3ccccc3)cn12`, the inhibitory constant (Ki) on Adenosine receptor A1 is over 10 µM.

`Cc1cn2c(NCC3CCCCC3)nc(-c3ccccc3)nc2n1` showed an inhibition constant Ki on Adenosine receptor A1 of 0.231 µM.

For the compound `Cc1cn2c(NC3CCCC3)nc(-c3ccccc3)nc2n1`, the Ki at Adenosine receptor A1 worked out at 0.041 µM; in assay [1], 4.1 µM.

As to `Cc1cn2c(NCc3ccccc3)nc(-c3ccccc3)nc2n1`, the affinity on Adenosine receptor A1 corresponds to a Ki of 3.9 µM.

For `CC(C)c1cn2c(NC(=O)C3CCCC3)nc(-c3ccccc3)nc2n1`, the Ki at Adenosine receptor A1 was 0.0058 µM; in assay [1], over 10 µM.

For the compound `O=C(Nc1nc(-c2ccccc2)nc2nc(-c3ccccc3)cn12)C1CCCC1`, the Ki at Adenosine receptor A1 is 0.017 µM; in assay [1], 2.5 µM.

The compound `Cc1cn2c(NC(=O)C3CCCCC3)nc(-c3ccccc3)nc2n1` yielded an inhibitory constant (Ki) on Adenosine receptor A1 of 0.116 µM.

For `Cc1cn2c(NC(=O)C3CCCC3)nc(-c3ccccc3)nc2n1`, affinity at Adenosine receptor A1 was put at a Ki of 0.0044 µM.

As for `CCc1cn2c(NCC(C)=O)nc(-c3ccccc3)nc2n1`, the Ki at Adenosine receptor A1 was over 10 µM.

As to `CCC(=O)CNc1nc(-c2ccccc2)nc2nc(C)cn12`, the Ki (at Adenosine receptor A1; in assay [1]) was over 10 µM each time.

The compound `CCc1cn2c(NC(=O)C3CCCC3)nc(-c3ccccc3)nc2n1` yielded an inhibitory constant (Ki) at Adenosine receptor A1 of 0.0033 µM.

`Cc1cn2c(N)nc(-c3ccccc3)nc2n1`: the affinity at Adenosine receptor A1, expressed as Ki, was 0.332 µM.

For `CC(=O)Nc1nc(-c2ccccc2)nc2nc(C)cn12`, the Ki was 0.855 µM at Adenosine receptor A1 and over 10 µM in assay [1].
